Experimental data published in ChEMBL document CHEMBL1138512, “A class of 2,4-bisanilinopyrimidine Aurora A inhibitors with unusually high selectivity against Aurora B” (J Med Chem, 2009).

How the values were obtained:
Aurora kinase A [1] = biological target: T1, Aurora kinase A (Homo sapiens, UniProt O14965); assay: Inhibition of N-terminal flag-tagged Aurora A expressed in Escherichia coli BL21-DE3 by ELISA
T1 sequence (O14965 whole entry): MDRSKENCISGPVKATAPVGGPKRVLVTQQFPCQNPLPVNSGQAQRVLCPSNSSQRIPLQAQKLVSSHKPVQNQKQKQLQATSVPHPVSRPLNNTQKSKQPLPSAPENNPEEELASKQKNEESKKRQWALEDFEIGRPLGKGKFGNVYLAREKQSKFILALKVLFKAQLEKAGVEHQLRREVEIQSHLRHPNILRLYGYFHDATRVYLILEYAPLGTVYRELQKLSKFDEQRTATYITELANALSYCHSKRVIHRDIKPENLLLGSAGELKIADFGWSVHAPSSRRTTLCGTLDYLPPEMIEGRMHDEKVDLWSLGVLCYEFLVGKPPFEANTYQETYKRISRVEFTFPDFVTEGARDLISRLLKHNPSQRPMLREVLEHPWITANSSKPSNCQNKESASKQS

HT-29 = assay: Antiproliferative activity against human HT-29 cells after 4 days by celltiter assay; assay type: functional, cell-based; settings: HT-29, 96 h
Aurora kinase B [2] = biological target: T2, Aurora kinase B (Homo sapiens, UniProt Q96GD4); assay: Inhibition of Aurora B in human HCT116 cells assessed as complete loss of phospho-histone H3 staining by immunofluorescence assay
T2 sequence (Q96GD4 whole entry): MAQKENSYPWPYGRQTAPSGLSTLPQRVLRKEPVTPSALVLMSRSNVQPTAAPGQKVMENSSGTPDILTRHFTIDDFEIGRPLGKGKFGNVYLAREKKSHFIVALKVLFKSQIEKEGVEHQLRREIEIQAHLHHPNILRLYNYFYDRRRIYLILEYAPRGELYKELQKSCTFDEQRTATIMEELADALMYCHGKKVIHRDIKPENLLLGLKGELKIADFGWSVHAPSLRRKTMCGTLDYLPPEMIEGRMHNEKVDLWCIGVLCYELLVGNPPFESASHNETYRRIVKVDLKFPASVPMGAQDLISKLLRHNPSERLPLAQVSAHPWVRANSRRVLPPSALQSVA

Aurora kinase A [3] = biological target: Aurora kinase A (Homo sapiens, UniProt O14965, T217E); assay: Inhibition of N-terminal flag-tagged Aurora A T217E mutant expressed in Escherichia coli BL21-DE3
Chain of Aurora kinase A (Homo sapiens, UniProt O14965, T217E) (O14965 whole entry I57V/T217E): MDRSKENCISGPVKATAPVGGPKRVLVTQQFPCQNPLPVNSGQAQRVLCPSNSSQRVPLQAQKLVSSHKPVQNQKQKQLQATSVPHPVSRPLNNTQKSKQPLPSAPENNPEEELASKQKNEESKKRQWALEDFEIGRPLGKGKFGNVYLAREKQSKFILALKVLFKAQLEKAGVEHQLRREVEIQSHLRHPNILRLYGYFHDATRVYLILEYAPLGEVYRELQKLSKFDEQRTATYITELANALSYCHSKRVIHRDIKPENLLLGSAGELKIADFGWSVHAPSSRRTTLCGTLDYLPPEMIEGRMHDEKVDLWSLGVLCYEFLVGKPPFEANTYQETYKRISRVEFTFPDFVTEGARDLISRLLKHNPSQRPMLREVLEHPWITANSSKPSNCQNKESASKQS

Aurora kinase A [4] = biological target: T1, Aurora kinase A; assay: Inhibition of Aurora A in human HCT116 cells assessed as complete loss of phospho-Aurora A staining in centrosomes by immunofluorescence assay; assay type: cell-based, HCT-116
[5] = biological target: Cyclin-dependent kinase 2 (Homo sapiens, UniProt P24941); assay: Inhibition of CDK2/cyclin A
Aurora kinase B [6] = biological target: T2, Aurora kinase B; assay: Inhibition of N-terminal flag-tagged Aurora B expressed in Escherichia coli BL21-DE3 by ELISA
HCT-116 = assay: Antiproliferative activity against human HCT116 cells after 4 days by celltiter assay; assay type: functional, cell-based; settings: HCT-116, 96 h
Aurora kinase B [7] = biological target: T2, Aurora kinase B; assay: Inhibition of Aurora B in human HT29 cells assessed as complete loss of phospho-histone H3 staining by immunofluorescence assay; assay type: cell-based, HT-29
Method in brief: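 Immunofluorescence for phospho-S10 histone H3 in HCT116 or HT29 cells, scored visually. Value taken as the lowest inhibitor concentration giving complete loss of staining, so it lies above the IC50. Units µM.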

Aurora kinase B [8] = biological target: Aurora kinase B (Homo sapiens, UniProt Q96GD4, E161T); assay: Inhibition of N-terminal flag-tagged Aurora B E161T mutant expressed in Escherichia coli BL21-DE3
Chain of Aurora kinase B (Homo sapiens, UniProt Q96GD4, E161T) (Q96GD4 whole entry E161T): as the sequence (Q96GD4 whole entry) above, with E161T counted along it

Row | Compound | IC50 (Aurora kinase A [1]) [nM] | further results
1 | COc1cccc(NC(=O)c2ccc(Nc3nc(Nc4ccc(O)cc4)ncc3F)cc2)c1 | 36 | 
2 | O=C(Nc1cccc(O)c1)c1ccc(Nc2nc(Nc3ccc(O)cc3)ncc2F)cc1 | 19 | 
3 | O=C(Nc1cccc(Cl)c1)c1ccc(Nc2nc(Nc3ccc(O)cc3)ncc2F)cc1 | 140 | 
4 | O=C(Nc1ccccc1)c1ccc(Nc2nc(Nc3ccc(O)cc3)ncc2F)cc1 | 19 | 
5 | Cc1cccc(Nc2nc(Nc3ccc(O)cc3)ncc2F)c1 | 180 | 
6 | Cc1ccccc1NC(=O)c1ccc(Nc2nc(Nc3ccc(O)cc3)ncc2F)cc1 | 20 | 
7 | Fc1ccc(Nc2ncc(F)c(Nc3ccc(F)cc3)n2)cc1 | 200 | 
8 | CCN1CCN(C(=O)Cc2ccc(Nc3ncc(F)c(Nc4ccc(C(=O)Nc5ccccc5Cl)cc4)n3)cc2)CC1 | 3.4 | IC50 (HT-29): 2900 nM; IC50 (Aurora kinase B [2]): > 50000 nM; IC50 (Aurora kinase A [3]): 2000 nM; IC50 (Aurora kinase A [4]): 2500 nM; IC50 [5]: > 16000 nM; IC50 (Aurora kinase B [6]): 3400 nM; IC50 (HCT-116): 190 nM; IC50 (Aurora kinase B [7]): > 27000 nM; IC50 (Aurora kinase B [8]): 55 nM
9 | O=C(Nc1ccc(Nc2nc(Nc3ccc(O)cc3)ncc2F)cc1)c1ccccc1Cl |  | IC50 (HT-29): 7200 nM; IC50 (Aurora kinase B [2]): > 12000 nM; IC50 (Aurora kinase B [6]): 1400 nM; IC50 (HCT-116): 850 nM; IC50 (Aurora kinase B [7]): > 30000 nM
10 | COc1ccc(NC(=O)c2ccc(Nc3nc(Nc4ccc(O)cc4)ncc3F)cc2)cc1 | 14 | 
11 | Oc1ccc(Nc2ncc(C(F)(F)F)c(Nc3ccc(O)cc3)n2)cc1 | 14 | 
12 | CCc1cnc(Nc2ccc(O)cc2)nc1Nc1ccc(O)cc1 | 150 | 
13 | CC(C)NC(=O)c1ccc(Nc2nc(Nc3ccc(O)cc3)ncc2F)cc1 | 51 | 
14 | Oc1ccc(Nc2ncc(F)c(Nc3ccc(O)cc3)n2)cc1 | 30 | 
15 | Oc1ccc(Nc2ccnc(Nc3ccc(O)cc3)n2)cc1 | 490 | 
16 | CCCNC(=O)c1ccc(Nc2nc(Nc3ccc(O)cc3)ncc2F)cc1 | 49 | 

Now from value to compound, other results behind:

Row | IC50 (Aurora kinase A [1]) [nM] | Compound | further results
17 | 64 | O=C(Nc1ccc(Cl)cc1)c1ccc(Nc2nc(Nc3ccc(O)cc3)ncc2F)cc1 | 
18 | 34 | Cc1cnc(Nc2ccc(O)cc2)nc1Nc1ccc(O)cc1 | 
19 | > 17000 | Cc1cc(Nc2ccc(O)cc2)nc(Nc2ccc(O)cc2)n1 | 
20 | 23 | N#Cc1cnc(Nc2ccc(O)cc2)nc1Nc1ccc(O)cc1 | 
21 | 160 | NC(=O)c1ccc(Nc2nc(Nc3ccc(O)cc3)ncc2F)cc1 | 
22 | 13 | O=C(Nc1ccc(O)cc1)c1ccc(Nc2nc(Nc3ccc(O)cc3)ncc2F)cc1 | 
23 | > 17000 | Cc1nc(Nc2ccc(O)cc2)nc(Nc2ccc(O)cc2)c1C | 
